Results reported in ChEMBL document CHEMBL1177742, “Withanolide A and asiatic acid modulate multiple targets associated with amyloid-beta precursor protein processing and amyloid-beta protein clearance” (J Nat Prod, 2010).
Activity calls are given as the source filed them. The rule behind the calls is not given here.

What was measured:
Cortical neurone [1] = experiment: Cytotoxicity against Sprague-Dawley rat primary cortical neurons assessed as cell morphology at 10 uM after 24 hrs by MAP2 immunostaining; assay type: cell-based
Procedure, shortened: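 Cortical neurons from 1-day-old Sprague-Dawley pups, plated on poly-D-lysine at 1 × 10^6 cells/well in DMEM with 10% horse serum, used at 3–4 days in culture. Treated 24 h alongside DMSO control (0.01% or 0.1%). Fixed in 4% paraformaldehyde, blocked with Triton X-100/BSA, MAP-2 (1:50) overnight at 4 °C, rhodamine secondary, imaged by fluorescence microscopy at 40X.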

Cortical neurone [2] = experiment: Reduction of BACE1 expression in Sprague-Dawley rat primary cortical neurons after 24 hrs by immunoblot analysis; assay type: functional, cell-based
Procedure, shortened: (§1)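 Primary cortical neurons (1-day-old Sprague-Dawley pups, 3–4 day cultures) treated 24 h at 0–100 μM or 0–10 μM, with DMSO control. Lysed in RIPA, protein quantified by BCA, equal amounts run on 10% Tris–HCl gels, nitrocellulose transfer. BACE1 and ADAM10 antibodies each 1:1000 overnight at 4 °C, HRP secondary, chemiluminescence. Mature ADAM10 is the ~60 kDa band. Bands normalized to actin; mean ± S.D., n=3, Student's t-test.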

Cortical neurone [3] = experiment: Induction of ADAM10 activation in Sprague-Dawley rat primary cortical neurons after 24 hrs by immunoblot analysis; assay type: functional, cell-based; procedure, shortened: as §1
Cortical neurone [4] = experiment: Induction of matured ADAM10 level in Sprague-Dawley rat primary cortical neurons after 24 hrs by immunoblot analysis; assay type: functional, cell-based; procedure, shortened: as §1
Cortical neurone [5] = experiment: Induction of IDE levels in Sprague-Dawley rat primary cortical neurons at 5 to 100 uM after 24 hrs by immunoblot analysis; assay type: functional, cell-based; settings: 1 to 10 uM, in the assay text read “1 to 10 uM” for “5 to 100 uM”
Procedure, shortened: (§2)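 Cortical neurons from neonatal Sprague-Dawley rats treated 24 h at 0, 5, 20, 100 μM or 0, 1, 5, 10 μM, with DMSO control. Lysates were immunoblotted on 10% Tris–HCl gels with IDE or NEP antibody (1:1000, 4 °C overnight), nitrocellulose transfer, HRP detection. Intensities normalized to actin; mean ± S.D. of three independent experiments, Student's t-test.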

Cortical neurone [6] = experiment: Induction of NEP levels in Sprague-Dawley rat primary cortical neurons at 5 uM after 24 hrs by immunoblot analysis; assay type: functional, cell-based; procedure, shortened: as §2
Cortical neurone [7] = experiment: Cytotoxicity against Sprague-Dawley rat primary cortical neurons assessed as cell death at 100 uM after 24 hrs by MAP2 immunostaining; assay type: cell-based
Procedure, shortened: (§3)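 Neurons from 1-day-old pups were plated at 1 × 10^6 cells/well on poly-D-lysine in DMEM with 10% horse serum, 25 mM glucose, 10 mM HEPES, 2 mM glutamine and antibiotics. Day 3–4 cultures were treated 24 h (vehicle 0.1% DMSO), fixed in 4% paraformaldehyde, blocked (0.1% Triton X-100, 1% BSA), stained with MAP-2 1:50 overnight at 4 °C plus rhodamine secondary, and imaged by fluorescence microscopy (40X).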

Cortical neurone [8] = experiment: Cytotoxicity against Sprague-Dawley rat primary cortical neurons assessed as cell morphology at 100 uM after 24 hrs by MAP2 immunostaining; assay type: cell-based; procedure, shortened: as §3
Cortical neurone [9] = experiment: Induction of IDE levels in Sprague-Dawley rat primary cortical neurons after 24 hrs by immunoblot analysis; assay type: functional, cell-based; procedure, shortened: as §2
Cortical neurone [10] = experiment: Induction of IDE levels in Sprague-Dawley rat Alzheimer's disease model primary cortical neurons after 24 hrs by immunoblot analysis; assay type: functional, cell-based
[11] = tested on: ADAM10 (alpha-secretase) (Rattus norvegicus); experiment: Increase in alpha-secretase activity in Sprague-Dawley rat primary cortical neurons assessed as increase in C83 level by immunoblot analysis; settings: Cerebral cortex neuron
[12] = tested on: ADAM10 (alpha-secretase) (Rattus norvegicus); experiment: Increase in alpha-secretase activity in Sprague-Dawley rat primary cortical neurons assessed as increase in sAPPalpha level by immunoblot analysis; settings: Cerebral cortex neuron

| Structure (SMILES) | Activity (Cortical neurone [1]) | Activity (Cortical neurone [2]) | Activity (Cortical neurone [3]) | Activity (Cortical neurone [4]) | Activity (Cortical neurone [5]) | Activity (Cortical neurone [6]) | Activity (Cortical neurone [7]) | Activity (Cortical neurone [8]) | Activity (Cortical neurone [9]) | Activity (Cortical neurone [10]) | Activity [11] | Activity [12] |
| --- | --- | --- | --- | --- | --- | --- | --- | --- | --- | --- | --- | --- |
| C[C@H]1[C@H](C)CC[C@]2(C(=O)O)CC[C@]3(C)C(=CC[C@@H]4[C@@]5(C)C[C@@H](O)[C@H](O)[C@@](C)(CO)[C@@H]5CC[C@]43C)[C@H]12 [ASIATIC ACID] | Non-toxic | Dose-dependent effect | Dose-dependent effect | Dose-dependent effect | inactive | Active | – | – | – | – | – | – |
| CC1=C(C)C(=O)O[C@@H]([C@](C)(O)[C@H]2CC[C@H]3[C@@H]4[C@@H]5O[C@@H]5[C@@]5(O)CC=CC(=O)[C@]5(C)[C@H]4CC[C@]23C)C1 [WITHANOLIDE A] | – | Dose-dependent effect | Dose-dependent effect | Dose-dependent effect | – | – | Non-toxic | Non-toxic | Dose-dependent effect | Active | Active | Active |
